Among the data in ChEMBL document CHEMBL3763084, “Design and synthesis of substituted pyrido[3,2-d]-1,2,3-triazines as potential Pim-1 inhibitors” (Bioorg Med Chem Lett, 2016) are IC50, inhibition and Activity values, retold here.

Structures are written as SMILES. Active and inactive are the calls of the source. No cut-off for these calls is given here.

Assay [1] has as its target T1, Serine/threonine-protein kinase pim-1 (Homo sapiens, UniProt P11309). Put plainly: Inhibition of Pim 1 (unknown origin) after 50 mins by HTRF method. Background: TR-FRET usually uses a lanthanide donor and a delayed reading to cut background.
The target in assay [2] is T1, Serine/threonine-protein kinase pim-1. Briefly: Inhibition of Pim1 in human PC3 cells assessed as decrease in c-Myc level at 5 to 20 uM after 24 hrs by western blot analysis. The format is cell-based. The settings on record: PC-3. Put shortly:
(§1)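 PC-3 cells were exposed for 24 h to the test compound at 0, 5, 10 or 20 μM, with DMSO as the negative control and a reference Pim-1 inhibitor at 10 μM. Lysates were analysed by western blot for BAD phospho-Ser112, 4E-BP1 phospho-Thr37/46, c-Myc and total Pim-1.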

A further assay has as its system LNCaP. Put plainly: Antiproliferative activity against human LNCAP cells after 96 hrs by MTT assay. The assay is classed as functional, cell-based.
Assay [3] concerns the target T1, Serine/threonine-protein kinase pim-1. Put plainly: Inhibition of Pim1 in human PC3 cells assessed as decrease in 4E-BP1 phosphorylation at Thr37/46 residue after 24 hrs by western blot analysis. The format is cell-based. The following applies: PC-3. Put shortly: as §1
Background: In western blotting, separated proteins are transferred to a membrane and probed.

Assay [4] shares this target. Briefly: Inhibition of Pim1 in human PC3 cells assessed as decrease in BAD phosphorylation at Ser112 residue after 24 hrs by western blot analysis. The assay is classed as cell-based. The following applies: PC-3. Summed up: as §1
A further assay deals with PC-3. Put plainly: Effect on PIM1 expression in human PC3 cells at 5 to 20 uM after 24 hrs by western blot analysis. The assay is classed as functional, cell-based. Summed up:
as §1

Assay [5] is described as follows: Antiproliferative activity against human PC3 cells after 96 hrs by MTT assay. The assay is classed as functional, cell-based. The settings on record: PC-3, 96 h. On the technique in general: Tetrazolium assays rely on reduction of a dye to a coloured formazan, in cell work by metabolically active cells.
Assay [6] concerns the target T1, Serine/threonine-protein kinase pim-1. The settings on record: PC-3, 10 uM.
Assay [7] has the same target. The settings on record: PC-3, 10 uM. This is another data set of the same source.
Assay [8] has the same target. The settings on record: PC-3, 10 uM. This is another data set of the same source.

On to `CC1CCCCN1c1ccc2nnnc(Nc3cccc(OC(F)(F)F)c3)c2n1` (stereo not given), for which the IC50 (as a rule, the concentration that gives 50% inhibition) in [1] stood at 1.31 µM.
Take `FC(F)(F)Oc1cccc(Nc2nnnc3ccc(N4CCC(N5CCCC5)CC4)nc23)c1`: the inhibition result in [2] is “Active”. Also, the results for the IC50 (in the assay with LNCaP; in [5]; in [1]) were 10.7 µM, 8.16 µM and 1.05 µM, respectively. The inhibition result in assay [3] and in assay [4] was “Dose-dependent effect” each time. For the same compound, in the assay on PC-3, the result was inactive.
For `FC(F)(F)Oc1cccc(Nc2nnnc3ccc(NCC4CCNCC4)nc23)c1`, the IC50 was found to be 11.5 µM in the assay with LNCaP, 8.32 µM in assay [5] and 0.8 µM in [1].
For `FC(F)(F)Oc1cccc(Nc2nnnc3ccc(N4CCNCC4)nc23)c1` the same measures were 8.51 µM, 11.5 µM and 0.69 µM.
For `OCCNc1ccc2nnnc(Nc3cccc(OC(F)(F)F)c3)c2n1` the same measures were 42.9 µM, > 100 µM and 2.1 µM.
For `FC(F)(F)Oc1cccc(Nc2nnnc3ccc(N4CCCC4)nc23)c1` the same measures were > 100 µM, > 100 µM and > 10 µM.
For the compound `CCN1CCN(c2ccc3nnnc(Nc4cccc(OC(F)(F)F)c4)c3n2)CC1`, the IC50 worked out at 14.3 µM in the assay on LNCaP, 16.9 µM in assay [5] and 2.04 µM in assay [1].
For `CC(C)(C)OC(=O)N1CCC(CNc2ccc3nnnc(Nc4cccc(OC(F)(F)F)c4)c3n2)CC1`, the results for the IC50 (in the assay on LNCaP; in assay [5]; in [1]) were > 100 µM, > 100 µM and > 10 µM, respectively.
Consider `FC(F)(F)Oc1cccc(Nc2nnnc3ccc(Cl)nc23)c1`, for which the IC50 is 8.62 µM with LNCaP, 5.99 µM in assay [5] and > 10 µM in assay [1].
`CCCCOc1ccc2nnnc(Nc3cccc(OC(F)(F)F)c3)c2n1`: the half-maximal inhibitory concentration (IC50) in [1] is > 10 µM.
Consider `COc1ccc2nnnc(Nc3cccc(OC(F)(F)F)c3)c2n1`, for which the IC50 in [1] was 2.02 µM.
For the compound `CC1CCN(c2ccc3nnnc(Nc4cccc(OC(F)(F)F)c4)c3n2)CC1`, the IC50 in assay [1] was > 10 µM.
As to `CCOc1ccc2nnnc(Nc3cccc(OC(F)(F)F)c3)c2n1`, the IC50 with LNCaP was > 100 µM; in assay [5], > 100 µM; in assay [1] it was > 10 µM.
Take `CN1CCC(CNc2ccc3ncc(-c4cccc(OC(F)(F)F)c4)n3n2)CC1` [SGI-1776]: the inhibition entry in assay [6], in assay [7] and in assay [8] was “Active” throughout. The IC50 amounted to 6.85 µM in the assay with LNCaP and 4.86 µM in assay [5].
For the compound `FC(F)(F)Oc1cccc(Nc2nnnc3ccc(N4CCC(N5CCCCC5)CC4)nc23)c1`, the IC50 with LNCaP worked out at 4.9 µM; in [5], 5.58 µM; in assay [1] it was 2.47 µM.
Take `CN1CCN(c2ccc3nnnc(Nc4cccc(OC(F)(F)F)c4)c3n2)CC1`: the figures for the half-inhibitory concentration (IC50) (in the assay on LNCaP; in assay [5]; in [1]) were 20.3 µM, 24 µM and 0.6 µM, respectively.
For `CN1CCC(CNc2ccc3nnnc(Nc4cccc(OC(F)(F)F)c4)c3n2)CC1` the same measures were 17.3 µM, 15.8 µM and 1.87 µM.
For `CC(C)N1CCN(c2ccc3nnnc(Nc4cccc(OC(F)(F)F)c4)c3n2)CC1` the same measures were 10.7 µM, 13.8 µM and 1.08 µM.
For `FC(F)(F)Oc1cccc(Nc2nnnc3ccc(N4CCOCC4)nc23)c1` the same measures were 31 µM, 41 µM and 1.45 µM.
